Measured values published in ChEMBL document CHEMBL1156919, “Synthesis and induction of apoptosis signaling pathway of ent-kaurane derivatives” (Bioorg Med Chem, 2010).
Calls of active or inactive are those of the source. The rule behind the calls is not given here.

What was measured:
[1] = system: HepG2; assay: Cytotoxicity against human HepG2 cells assessed as reduction in cell viability after 24 hrs by MTT assay; format: functional, cell-based; settings: HepG2, 24 h
Method in brief: (§1)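 Cancer cells kept in DMEM with 10% FBS, L-glutamine and antibiotics. Exposed to 1–100 μM for 24 h, then MTT at 37 °C for 4 h. Formazan dissolved in DMSO and read at 540 nm. Triplicate wells, at least three independent experiments. Viability reduction expressed against untreated cultures. IC50 is the concentration giving 50% loss of viability.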

[2] = system: RAW264.7; assay: Induction of apoptosis in mouse RAW264.7 cells assessed as caspase 9 activation at 5 uM after 24 hrs by fluorimetry; format: functional, cell-based
Method in brief: (§2)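 RAW cells treated with 5 μM for 24 h, with or without 40 μM z-VAD. Caspase activity read fluorimetrically in cytosolic extracts. Substrates: Ac-DEVD-AMC for caspase-3, Ac-IETD-AFC for caspase-8, Ac-LEHD-AFC for caspase-9. Means ± SD of three independent experiments run in triplicate.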

[3] = system: RAW264.7; assay: Induction of apoptosis in mouse RAW264.7 cells assessed as caspase 3 activation at 5 uM after 24 hrs by fluorimetry; format: functional, cell-based; method in brief: as §2
[4] = system: RAW264.7; assay: Increase in p53 protein expression in mouse RAW264.7 cells at 5 uM by Western blot; format: functional, cell-based
Method in brief: (§3)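 RAW 264.7 cells incubated with 5 μM and sampled at several time points. Cytosolic extracts run on SDS–PAGE (10–15% gels) and blotted to PVDF. Probed for p53, Bax, Bcl-2, Bcl-xl, XIAP, IAP-1 and IAP-2, then HRP secondary and chemiluminescence. β-actin served as loading control. Protein measured by Bio-Rad assay.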

[5] = system: RAW264.7; assay: Induction of apoptosis in mouse RAW264.7 cells assessed as caspase 8 activation at 5 uM in presence of 40 uM caspase inhibitor z-VAD after 24 hrs by fluorimetric assay; format: functional, cell-based; method in brief: as §2
[6] = system: RAW264.7; assay: Induction of apoptosis in mouse RAW264.7 cells assessed as caspase 3 activation at 5 uM in presence of 40 uM caspase inhibitor z-VAD after 24 hrs by fluorimetric assay; format: functional, cell-based; method in brief: as §2
[7] = system: RAW264.7; assay: Induction of apoptosis in mouse RAW264.7 cells at 5 uM in presence of 40 uM caspase inhibitor z-VAD after 24 hrs by flow cytometry; format: functional, cell-based
Method in brief: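 RAW 264.7 cells given 5 μM for 24 h, with or without 40 μM z-VAD. Stained with 0.005% (w/v) PI and analysed by flow cytometry. Apoptotic percentage taken from a forward scatter versus PI fluorescence dot plot. Three independent experiments in triplicate, means ± SD.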

[8] = system: RAW264.7; assay: Cytotoxicity against mouse RAW264.7 cells assessed as reduction in cell viability after 24 hrs by MTT assay; format: functional, cell-based; settings: RAW264.7, 24 h
Method in brief: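 RAW 264.7 mouse macrophage line kept in RPMI 1640 with 10% FBS, L-glutamine and antibiotics. Treated with 1–100 μM for 24 h, then MTT at 37 °C for 4 h. Formazan taken up in DMSO and read at 540 nm. Triplicate, at least three independent experiments. IC50 is the concentration giving 50% loss of viability relative to untreated cells.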

[9] = system: RAW264.7; assay: Increase in Bax protein expression in mouse RAW264.7 cells at 5 uM by Western blot; format: functional, cell-based; method in brief: as §3
[10] = Toxicity in thioglycolate-induced mouse peritoneal macrophages assessed as reduction in cell viability after 24 hrs by MTT assay; format: cell-based; settings: peritoneal macrophage cell
Method in brief: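 Primary peritoneal macrophages from thioglycolate-injected mice exposed to a range of concentrations for 24 h. Viability read by MTT at 37 °C for 4 h, formazan dissolved in DMSO, absorbance at 540 nm. Three independent experiments in duplicate, means ± SD.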

[11] = system: RAW264.7; assay: Induction of apoptosis in mouse RAW264.7 cells at 1 to 25 uM after 24 hrs by flow cytometry; format: functional, cell-based
Method in brief: (§4)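 RAW 264.7 cells exposed to 1–25 μM for 24 h. Stained with 0.005% (w/v) propidium iodide and analysed at once by flow cytometry. Apoptotic and necrotic fractions taken from a forward scatter versus PI fluorescence dot plot. Means ± SD of three independent experiments in triplicate.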

[12] = system: RAW264.7; assay: Decrease in IAP protein expression in mouse RAW264.7 cells at 5 uM by Western blot; format: functional, cell-based; method in brief: as §3
[13] = system: RAW264.7; assay: Decrease in Bcl-2 protein expression in mouse RAW264.7 cells at 5 uM by Western blot; format: functional, cell-based; method in brief: as §3
[14] = system: RAW264.7; assay: Induction of apoptosis in mouse RAW264.7 cells assessed as caspase 8 activation at 5 uM after 24 hrs by fluorimetry; format: functional, cell-based; method in brief: as §2
[15] = system: HT-29; assay: Cytotoxicity against human HT-29 cells assessed as reduction in cell viability after 24 hrs by MTT assay; format: functional, cell-based; settings: HT-29, 24 h; method in brief: as §1
[16] = system: HeLa; assay: Cytotoxicity against human HeLa cells assessed as reduction in cell viability after 24 hrs by MTT assay; format: functional, cell-based; method in brief: as §1
[17] = Toxicity in thioglycolate-induced mouse peritoneal macrophages assessed as induction of apoptosis after 24 hrs by flow cytometry; format: cell-based; settings: peritoneal macrophage cell
Method in brief: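 Peritoneal macrophages collected from thioglycolate-injected mice and treated across a concentration range for 24 h. Stained with PI and analysed by flow cytometry for apoptotic percentage. Means ± SD of three independent experiments done in duplicate.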

[18] = system: RAW264.7; assay: Decrease in Bcl-xl protein expression in mouse RAW264.7 cells at 5 uM by Western blot; format: functional, cell-based; method in brief: as §3
[19] = system: RAW264.7; assay: Induction of apoptosis in mouse RAW264.7 cells assessed as caspase 9 activation at 5 uM in presence of 40 uM caspase inhibitor z-VAD after 24 hrs by fluorimetric assay; format: functional, cell-based; method in brief: as §2
[20] = system: RAW264.7; assay: Induction of apoptosis in mouse RAW264.7 cells at 1 uM after 24 hrs by flow cytometry; format: functional; method in brief: as §4

Row | SMILES | IC50 [1] | Activity [2] | Activity [3] | Activity [4] | Activity [5] | Activity [6] | Activity [7] | IC50 [8] | Activity [9] | Activity [10] | Activity [11] | Activity [12] | Activity [13] | Activity [14] | IC50 [15] | IC50 [16] | Activity [17] | Activity [18] | Activity [19] | Activity [20]
1 | C=C1C(=O)[C@@]23CC[C@@H]4[C@](C)(C(=O)OC)CCC[C@@]4(C)C2=CC[C@@H]1C3 | > 100 µM | Active | Active | Active | inactive | inactive | inactive | 5 µM | Active | Non-toxic | Active | Active | Active | Active | 25 µM | 25 µM | Non-toxic | Active | inactive | –
2 | COC(=O)[C@]1(C)CCC[C@@]2(C)C3=CC[C@@H]4C[C@]3(C=C4C=O)CC[C@H]12 | 25 µM | Active | Active | Active | inactive | inactive | inactive | 5 µM | Active | Toxic | Active | Active | Active | – | 40 µM | 10 µM | Toxic | Active | inactive | –
3 | C=C1[C@H]2CC3=C([C@H](C2)[C@@H]1O)[C@]1(C)CCC[C@@](C)(C(=O)OC)[C@H]1CC3 | > 100 µM | Active | Active | Active | inactive | inactive | inactive | 5 µM | Active | Non-toxic | Active | Active | Active | Active | > 100 µM | > 100 µM | Non-toxic | Active | inactive | –
4 | C=C1C(=O)[C@@]23CC[C@H]4[C@@](C)(CCC[C@@]4(C)C(=O)OC)[C@@H]2CC[C@@H]1C3 | 75 µM | Active | Active | Active | inactive | inactive | inactive | 1 µM | Active | Non-toxic | Active | Active | Active | Active | 30 µM | 50 µM | Non-toxic | Active | inactive | 50%
